{"source": "ChEMBL document CHEMBL4689842", "about": "“EUbOPEN Chemogenomics Library wave 1” (2021)", "test_system": "U2OS", "experiment": "Multiplex assay against U2OS", "assay_type": "toxicity, cell-based", "details": "human", "outline": "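Live cells were stained at seeding with Hoechst33342, BioTracker Green Microtubule Cytoskeleton Dye, MitoTracker Red and Annexin V Alexa Fluor 680. Following compound addition, they were imaged on a CQ1 microscope at 37°C and 5% CO2 and gated by CellPathfinder machine learning into Hoechst high-intensity objects or normal cells, with normal cells split into healthy, pyknosed or fragmented nuclei and pyknosed cells into mitotic or apoptotic. Tubulin, mitochondrial-mass and membrane-permeability phenotypes are per cents of healthy-nucleus cells.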", "key": {"[1]": {"details": "12 h, 1 µM, compound concentration 1 uM, replicate 1"}, "[2]": {"details": "12 h, 1 µM, compound concentration 1 uM, replicate 2"}, "[3]": {"details": "12 h, 10 µM, compound concentration 10 uM, replicate 1"}, "[4]": {"details": "12 h, 10 µM, compound concentration 10 uM, replicate 2"}, "[5]": {"details": "24 h, 1 µM, compound concentration 1 uM, replicate 1"}, "[6]": {"details": "24 h, 1 µM, compound concentration 1 uM, replicate 2"}, "[7]": {"details": "24 h, 10 µM, compound concentration 10 uM, replicate 1"}}}
{"smiles": "Cc1nc(Cc2cccc(C(F)(F)F)c2)sc1-c1ccc(C(N)=O)nc1", "note": "[TP-024n]", "values": [{"measurement": "Population Apoptotic (%)", "setting": "[1]", "result": 58, "unit": "%"}, {"measurement": "Population Fragmented Nuclei (%)", "setting": "[1]", "result": 8, "unit": "%"}, {"measurement": "Population Healthy Nuclei (%)", "setting": "[1]", "result": 85, "unit": "%"}, {"measurement": "Population Hoechst High Intensity Objects (%)", "setting": "[1]", "result": 5, "unit": "%"}, {"measurement": "Population Membrane Permeable-Phenotype (%)", "setting": "[1]", "result": 5, "unit": "%"}, {"measurement": "Population Mitochondria Different-Phenotype (%)", "setting": "[1]", "result": 10, "unit": "%"}, {"measurement": "Population Mitotic Cells (%)", "setting": "[1]", "result": 41, "unit": "%"}, {"measurement": "Population Normal (%)", "setting": "[1]", "result": 94, "unit": "%"}, {"measurement": "Population Pyknosed Nuclei (%)", "setting": "[1]", "result": 6, "unit": "%"}, {"measurement": "Population Tubulin-Different-Phenotype (%)", "setting": "[1]", "result": 9, "unit": "%"}, {"measurement": "Total Cell Count", "setting": "[1]", "result": 159}, {"measurement": "Population Apoptotic (%)", "setting": "[2]", "result": 50, "unit": "%"}, {"measurement": "Population Fragmented Nuclei (%)", "setting": "[2]", "result": 0, "unit": "%"}, {"measurement": "Population Healthy Nuclei (%)", "setting": "[2]", "result": 94, "unit": "%"}, {"measurement": "Population Hoechst High Intensity Objects (%)", "setting": "[2]", "result": 11, "unit": "%"}, {"measurement": "Population Membrane Permeable-Phenotype (%)", "setting": "[2]", "result": 2, "unit": "%"}, {"measurement": "Population Mitochondria Different-Phenotype (%)", "setting": "[2]", "result": 18, "unit": "%"}, {"measurement": "Population Mitotic Cells (%)", "setting": "[2]", "result": 50, "unit": "%"}, {"measurement": "Population Normal (%)", "setting": "[2]", "result": 88, "unit": "%"}, {"measurement": "Population Pyknosed Nuclei (%)", "setting": "[2]", "result": 5, "unit": "%"}, {"measurement": "Population Tubulin-Different-Phenotype (%)", "setting": "[2]", "result": 16, "unit": "%"}, {"measurement": "Total Cell Count", "setting": "[2]", "result": 130}, {"measurement": "Population Apoptotic (%)", "setting": "[3]", "result": 45, "unit": "%"}, {"measurement": "Population Healthy Nuclei (%)", "setting": "[3]", "result": 68, "unit": "%"}, {"measurement": "Population Hoechst High Intensity Objects (%)", "setting": "[3]", "result": 6, "unit": "%"}, {"measurement": "Population Membrane Permeable-Phenotype (%)", "setting": "[3]", "result": 3, "unit": "%"}, {"measurement": "Population Mitochondria Different-Phenotype (%)", "setting": "[3]", "result": 27, "unit": "%"}, {"measurement": "Population Mitotic Cells (%)", "setting": "[3]", "result": 54, "unit": "%"}, {"measurement": "Population Normal (%)", "setting": "[3]", "result": 93, "unit": "%"}, {"measurement": "Population Pyknosed Nuclei (%)", "setting": "[3]", "result": 13, "unit": "%"}, {"measurement": "Population Tubulin-Different-Phenotype (%)", "setting": "[3]", "result": 22, "unit": "%"}, {"measurement": "Total Cell Count", "setting": "[3]", "result": 186}, {"measurement": "Population Apoptotic (%)", "setting": "[4]", "result": 66, "unit": "%"}, {"measurement": "Population Fragmented Nuclei (%)", "setting": "[4]", "result": 17, "unit": "%"}, {"measurement": "Population Healthy Nuclei (%)", "setting": "[4]", "result": 67, "unit": "%"}, {"measurement": "Population Hoechst High Intensity Objects (%)", "setting": "[4]", "result": 4, "unit": "%"}, {"measurement": "Population Membrane Permeable-Phenotype (%)", "setting": "[4]", "result": 9, "unit": "%"}, {"measurement": "Population Mitochondria Different-Phenotype (%)", "setting": "[4]", "result": 21, "unit": "%"}, {"measurement": "Population Mitotic Cells (%)", "setting": "[4]", "result": 33, "unit": "%"}, {"measurement": "Population Normal (%)", "setting": "[4]", "result": 95, "unit": "%"}, {"measurement": "Population Pyknosed Nuclei (%)", "setting": "[4]", "result": 14, "unit": "%"}, {"measurement": "Population Tubulin-Different-Phenotype (%)", "setting": "[4]", "result": 11, "unit": "%"}, {"measurement": "Total Cell Count", "setting": "[4]", "result": 44}, {"measurement": "Population Apoptotic (%)", "setting": "[5]", "result": 46, "unit": "%"}, {"measurement": "Population Fragmented Nuclei (%)", "setting": "[5]", "result": 6, "unit": "%"}, {"measurement": "Population Healthy Nuclei (%)", "setting": "[5]", "result": 86, "unit": "%"}, {"measurement": "Population Hoechst High Intensity Objects (%)", "setting": "[5]", "result": 4, "unit": "%"}, {"measurement": "Population Membrane Permeable-Phenotype (%)", "setting": "[5]", "result": 3, "unit": "%"}, {"measurement": "Population Mitochondria Different-Phenotype (%)", "setting": "[5]", "result": 8, "unit": "%"}, {"measurement": "Population Mitotic Cells (%)", "setting": "[5]", "result": 53, "unit": "%"}, {"measurement": "Population Normal (%)", "setting": "[5]", "result": 95, "unit": "%"}, {"measurement": "Population Pyknosed Nuclei (%)", "setting": "[5]", "result": 6, "unit": "%"}, {"measurement": "Population Tubulin-Different-Phenotype (%)", "setting": "[5]", "result": 8, "unit": "%"}, {"measurement": "Total Cell Count", "setting": "[5]", "result": 164}, {"measurement": "Population Apoptotic (%)", "setting": "[6]", "result": 50, "unit": "%"}, {"measurement": "Population Fragmented Nuclei (%)", "setting": "[6]", "result": 5, "unit": "%"}, {"measurement": "Population Healthy Nuclei (%)", "setting": "[6]", "result": 91, "unit": "%"}, {"measurement": "Population Hoechst High Intensity Objects (%)", "setting": "[6]", "result": 5, "unit": "%"}, {"measurement": "Population Membrane Permeable-Phenotype (%)", "setting": "[6]", "result": 1, "unit": "%"}, {"measurement": "Population Mitochondria Different-Phenotype (%)", "setting": "[6]", "result": 7, "unit": "%"}, {"measurement": "Population Mitotic Cells (%)", "setting": "[6]", "result": 50, "unit": "%"}, {"measurement": "Population Pyknosed Nuclei (%)", "setting": "[6]", "result": 3, "unit": "%"}, {"measurement": "Population Tubulin-Different-Phenotype (%)", "setting": "[6]", "result": 15, "unit": "%"}, {"measurement": "Total Cell Count", "setting": "[6]", "result": 126}, {"measurement": "Population Apoptotic (%)", "setting": "[7]", "result": 42, "unit": "%"}, {"measurement": "Population Fragmented Nuclei (%)", "setting": "[7]", "result": 19, "unit": "%"}, {"measurement": "Population Membrane Permeable-Phenotype (%)", "setting": "[7]", "result": 8, "unit": "%"}, {"measurement": "Population Mitochondria Different-Phenotype (%)", "setting": "[7]", "result": 23, "unit": "%"}, {"measurement": "Population Mitotic Cells (%)", "setting": "[7]", "result": 57, "unit": "%"}]}
